Data published in ChEMBL document CHEMBL4219216, “2-Aminoquinazolin-4(3H)-one based plasmepsin inhibitors with improved hydrophilicity and selectivity” (Bioorg Med Chem, 2018).
Converted amounts (≈) assume the structure as drawn.

What was measured:
[1] = biological target: Cathepsin D (Homo sapiens, UniProt P07339); test: Inhibition of human cathepsin D using DABCYL-Glu-Arg-Nle-Phe-Leu-Ser-Phe-Pro-EDANS as substrate preincubated for 30 mins followed by substrate addition measured every 1 min within 8 to 15 mins by FRET assay
[2] = biological target: Plasmepsin II (Plasmodium falciparum, UniProt P46925); test: Inhibition of Plasmodium falciparum plasmepsin-2 using DABCYL-Glu-Arg-Nle-Phe-Leu-Ser-Phe-Pro-EDANS as substrate preincubated for 30 mins followed by substrate addition measured every 1 min within 8 to 15 mins by FRET assay
Outline: (§1)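 Test compounds at 0.01-100 μM preincubated with enzyme in 0.1 M NaOAc pH 4.5, 10% glycerol, for 30 min at 37 °C. […] Fluorescence (Ex 336, Em 490 nm) read at 37 °C. Rate taken from the linear interval only. Triplicate experiments, IC50 from dose-response fit.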

[3] = biological target: Plasmepsin I (Plasmodium falciparum, UniProt P39898); test: Inhibition of Plasmodium falciparum plasmepsin-1 using DABCYL-Glu-Arg-Nle-Phe-Leu-Ser-Phe-Pro-EDANS as substrate preincubated for 30 mins followed by substrate addition measured every 1 min within 8 to 15 mins by FRET assay; outline: as §1
[4] = biological target: Plasmepsin 4 (Plasmodium falciparum, UniProt Q17SB2); test: Inhibition of Plasmodium falciparum plasmepsin 4 using DABCYL-Glu-Arg-Nle-Phe-Leu-Ser-Phe-Pro-EDANS as substrate preincubated for 30 mins followed by substrate addition measured every 1 min within 8 to 15 mins by FRET assay
Outline: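 Plm IV in 0.1 M NaOAc pH 4.5 with 10% glycerol; compounds tested at 0.01–100 μM, preincubated with enzyme 30 min at 37 °C. […] Fluorescence (Ex 336/Em 490 nm) read at 37 °C; rate taken from the linear interval. Triplicate; IC50 fitted from rates; pepstatin A control.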

[5] = Solubility of the compound in Tris-buffer at pH 7.4 after 16 hrs by HPLC method; assay type: physicochemical; conditions: for solubility at 16 h: Tris buffer, pH 7.4
Outline: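 A DMSO stock (≈10 mg/mL) was diluted 10 µL into 2 mL of 0.05 M TRIS pH 7.4 (0.5% DMSO final) and shaken 16 h at 25 °C. After filtering off the precipitate, the solution was quantified by reversed-phase HPLC (UV 210 or 254 nm) against a methanol-diluted ≈0.05 mg/mL standard. Working range ≈0.005-0.05 mg/mL.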

[6] = biological target: Plasmepsin I (Plasmodium falciparum) (UniProt P39898); test: Inhibition of Plasmodium falciparum plasmepsin-1 using DABCYL-Glu-Arg-Nle-Phe-Leu-Ser-Phe-Pro-EDANS as substrate preincubated for 30 mins followed by substrate addition measured every 1 min within 8 to 15 mins by FRET assay
Plasmepsin I (Plasmodium falciparum), sequence (P39898 whole entry, looked up): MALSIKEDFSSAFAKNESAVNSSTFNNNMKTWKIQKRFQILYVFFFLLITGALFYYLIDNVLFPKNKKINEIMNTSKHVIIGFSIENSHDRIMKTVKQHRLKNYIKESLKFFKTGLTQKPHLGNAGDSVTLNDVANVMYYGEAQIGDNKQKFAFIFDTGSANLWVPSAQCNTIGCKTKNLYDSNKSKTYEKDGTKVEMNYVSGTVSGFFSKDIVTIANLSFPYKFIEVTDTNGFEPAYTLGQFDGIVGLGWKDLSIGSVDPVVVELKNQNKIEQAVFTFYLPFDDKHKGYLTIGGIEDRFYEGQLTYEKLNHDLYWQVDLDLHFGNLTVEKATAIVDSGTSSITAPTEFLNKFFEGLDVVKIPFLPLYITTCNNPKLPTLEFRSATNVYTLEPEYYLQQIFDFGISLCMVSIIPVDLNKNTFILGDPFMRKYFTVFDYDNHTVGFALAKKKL

Plasmepsin II, sequence (P46925 whole entry): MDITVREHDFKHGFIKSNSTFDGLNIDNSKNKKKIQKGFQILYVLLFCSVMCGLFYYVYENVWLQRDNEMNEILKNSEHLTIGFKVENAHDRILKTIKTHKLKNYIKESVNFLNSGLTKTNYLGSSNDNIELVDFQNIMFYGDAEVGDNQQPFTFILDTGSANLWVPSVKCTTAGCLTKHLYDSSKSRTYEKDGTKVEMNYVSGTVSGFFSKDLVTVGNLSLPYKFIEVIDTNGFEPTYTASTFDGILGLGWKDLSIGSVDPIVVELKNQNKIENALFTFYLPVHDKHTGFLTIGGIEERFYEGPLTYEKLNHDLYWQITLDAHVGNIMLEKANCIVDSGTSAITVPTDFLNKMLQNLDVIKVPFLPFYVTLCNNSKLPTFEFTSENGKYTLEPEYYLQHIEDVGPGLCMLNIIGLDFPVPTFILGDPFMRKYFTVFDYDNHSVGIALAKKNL
Cathepsin D, sequence (P07339 65-162 limits assumed): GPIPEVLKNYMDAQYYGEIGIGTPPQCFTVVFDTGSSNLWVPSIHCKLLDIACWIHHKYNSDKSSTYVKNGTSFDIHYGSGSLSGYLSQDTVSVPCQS
Cathepsin D, sequence (P07339 169-412 limits assumed): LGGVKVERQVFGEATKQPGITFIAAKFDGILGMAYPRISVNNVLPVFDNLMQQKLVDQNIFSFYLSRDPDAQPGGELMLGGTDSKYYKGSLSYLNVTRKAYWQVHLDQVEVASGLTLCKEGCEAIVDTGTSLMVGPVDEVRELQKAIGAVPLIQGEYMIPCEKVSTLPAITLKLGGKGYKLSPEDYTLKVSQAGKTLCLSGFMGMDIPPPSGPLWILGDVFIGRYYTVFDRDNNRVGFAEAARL
Plasmepsin I, sequence (P39898 whole entry): as the sequence (P39898 whole entry, looked up) above
Plasmepsin 4, sequence (Q17SB2 whole entry): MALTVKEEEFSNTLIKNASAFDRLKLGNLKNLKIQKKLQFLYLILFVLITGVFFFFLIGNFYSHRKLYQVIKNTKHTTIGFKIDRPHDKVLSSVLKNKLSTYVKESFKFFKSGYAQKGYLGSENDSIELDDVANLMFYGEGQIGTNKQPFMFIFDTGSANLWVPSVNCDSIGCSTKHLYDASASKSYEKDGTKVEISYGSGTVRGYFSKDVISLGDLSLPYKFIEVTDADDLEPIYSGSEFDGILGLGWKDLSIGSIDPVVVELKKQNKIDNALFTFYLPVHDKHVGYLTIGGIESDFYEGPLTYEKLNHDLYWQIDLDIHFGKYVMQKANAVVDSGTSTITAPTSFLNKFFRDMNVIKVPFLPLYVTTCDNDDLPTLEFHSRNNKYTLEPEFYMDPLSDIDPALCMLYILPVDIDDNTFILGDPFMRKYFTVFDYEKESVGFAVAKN

Oc1ccc(/C=C/c2cc(O)cc(O)c2)cc1 [RESVERATROL]
IC50 [1]: 138 µM

Nc1nc2cc(-c3ccccc3)cc(-c3ccc(C(=O)O)cc3)c2c(=O)n1CC1CCCO1 (racemic)
IC50 [2]: 330 nM
IC50 [3]: 3500 nM
IC50 [4]: 1400 nM
IC50 [1]: 100 µM

Nc1nc2cc(-c3ccccc3)cc(-c3cccc(C(=O)O)c3)c2c(=O)n1CC1CCCO1 (racemic)
IC50 [2]: 500 nM
IC50 [3]: 1000 nM
IC50 [4]: 1500 nM
IC50 [1]: 98 µM

Nc1nc2cc(-c3ccccc3)cc(-c3ccncc3)c2c(=O)n1CC1CCCO1 (racemic)
IC50 [2]: 1000 nM
IC50 [3]: 5000 nM
IC50 [4]: 2400 nM
IC50 [1]: > 100 µM

CCCCCc1ccc(-c2ccc3c(=O)n(C[C@@H]4CC[C@H](c5ccccc5)O4)c(N)nc3c2)cc1
IC50 [4]: 100 nM
solubility at 16 h [5]: < 0.01 µg/mL

NC(=O)c1ccc(-c2cc(-c3ccccc3)cc3nc(N)n(CC4CCCO4)c(=O)c23)cc1 (racemic)
IC50 [2]: 600 nM
IC50 [3]: 3400 nM
IC50 [4]: 2500 nM
IC50 [1]: > 100 µM

Nc1nc2cc(-c3ccccc3)cc(-c3cccnc3)c2c(=O)n1CC1CCCO1 (racemic)
IC50 [2]: 480 nM
IC50 [3]: 3000 nM
IC50 [4]: 1500 nM
IC50 [1]: 71 µM

CCCCCc1ccc(-c2ccc3c(=O)n(CC4CCCO4)c(N)nc3c2)cc1 (racemic)
IC50 [2]: 75 nM
IC50 [3]: 700 nM
IC50 [4]: 92 nM
IC50 [1]: 3.2 µM

CCCCCCCCc1cc(CCC(=O)O)c2c(=O)n(CC3CCCO3)c(N)nc2c1 (racemic)
IC50 [2]: 22 nM
IC50 [3]: 20 nM
IC50 [4]: 110 nM
IC50 [1]: 0.43 µM

Nc1nc2cc(-c3ccc(CCCc4ccccc4)cc3)cc(CCC(=O)O)c2c(=O)n1CC1CCCO1 (racemic)
IC50 [2]: 80 nM
IC50 [3]: 740 nM
IC50 [4]: 30 nM
IC50 [1]: 13 µM
solubility ([5]; buffer, pH 7.4, 16 h): 10 µg/L (≈ 0.0195 µM)

CCCCCc1ccc(-c2cc(CCC(=O)O)c3c(=O)n(CC4CCCO4)c(N)nc3c2)cc1 (racemic)
IC50 [2]: 27 nM
IC50 [3]: 50 nM
IC50 [4]: 42 nM
IC50 [1]: 21 µM
solubility at 16 h [5]: 0.1 µg/mL (≈ 0.216 µM)

Nc1nc2cc(-c3ccc(CCCc4ccccc4)cc3)ccc2c(=O)n1C[C@@H]1CC[C@H](c2ccccc2)O1
IC50 [4]: 130 nM
solubility at 16 h [5]: < 0.01 µg/mL

CCCCCc1ccc(-c2cc(-c3ccc(C(=O)O)cc3)c3c(=O)n(CC4CCCO4)c(N)nc3c2)cc1 (racemic)
IC50 [2]: 23 nM
IC50 [3]: 2400 nM
IC50 [4]: 45 nM
IC50 [1]: 29 µM
solubility at 16 h [5]: 0.03 µg/mL (≈ 0.0586 µM)

Nc1nc2cc(-c3ccccc3)cc(-c3ccc(C(=O)O)cc3)c2c(=O)n1C[C@@H]1CC[C@H](c2ccccc2)O1
IC50 [2]: 280 nM
IC50 [3]: 600 nM
IC50 [4]: 500 nM
IC50 [1]: 20 µM

Nc1nc2cc(-c3ccc(CCCc4ccccc4)cc3)ccc2c(=O)n1CC1CCCO1 (racemic)
IC50 [2]: 700 nM
IC50 [3]: 1300 nM
IC50 [4]: 100 nM
IC50 [1]: > 100 µM

CC(C)CC(=O)N[C@H](C(=O)N[C@H](C(=O)N[C@@H](CC(C)C)[C@@H](O)CC(=O)N[C@@H](C)C(=O)N[C@@H](CC(C)C)[C@@H](O)CC(=O)O)C(C)C)C(C)C [PEPSTATIN]
IC50 [3]: 0.42 nM
IC50 [4]: 0.3 nM
IC50 [6]: 0.42 nM

Nc1cccc(-c2cc(-c3ccccc3)cc3nc(N)n(CC4CCCO4)c(=O)c23)c1 (racemic)
IC50 [2]: 820 nM
IC50 [3]: 2000 nM
IC50 [4]: 1000 nM
IC50 [1]: 93 µM
